Assay results as given in ChEMBL document CHEMBL4000211, “Discovery of novel polycyclic spiro-fused carbocyclicoxindole-based anticancer agents” (Eur J Med Chem, 2017).
pIC50: −log10 of the molar value. The source made the active and inactive calls. The calls are words filed in the database; no cut-off is given here.

Legend:
HCT-116 [1] = test: Induction of apoptosis in human HCT116 cells assessed as nuclear fragmentation at 7.5 to 12.5 uM after 24 hrs by Hoechst 33342 staining-based fluorescence microscopic method; type: functional, cell-based
How it was run: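 HCT116 cells (1×10⁵/well) cultured 24 h, then exposed to 0, 7.5, 10 or 12.5 μM (final) for 24 h. Rinsed in PBS, fixed in 75% ethanol and checked by inverted microscopy. Then stained with Hoechst 33342 (2 μg/mL in PBS) and scored for apoptotic nuclear morphology under fluorescence microscopy.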

A2780S = test: Antiproliferative activity against human A2780S cells at 3.75 uM after 48 hrs by MTT assay relative to control; type: functional
How it was run: (§1)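 Cells seeded at 3×10³/well and grown 24 h, then exposed 48 h to six final concentrations, twofold steps down from 30. MTT (5 mg/mL) was added for 2–4 h at 37 °C. Supernatant was removed, formazan dissolved in DMSO, and OD read at 570 nm. Results are given as IC50, or as percent inhibition where IC50 exceeds the top concentration. At least three runs.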

HCT-116 [2] = test: Induction of apoptosis in human HCT116 cells assessed as viable cells at 7.5 uM after 48 hrs by annexin V-FITC/propidium iodide staining-based flow cytometric method (reference value: 95.05%); type: functional; details: HCT-116, 48 h, read-out: Activity
How it was run: (§2)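 HCT116 cells seeded at 1×10⁶ cells/mL in 6-well plates for 24 h, then exposed to 0, 7.5, 10 or 12.5 μM for a further 24 h or 48 h. Cells washed twice in PBS, then stained with Annexin V-FITC plus PI (100 μg/mL stock) in binding buffer (10 mM HEPES, pH 7.4, 2.5 mM CaCl₂) for 30 min at room temperature in the dark. Early and late apoptotic fractions gated by flow cytometry.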

HCT-116 [3] = test: Cell cycle arrest in human HCT116 cells assessed as accumulation at sub G1 phase at 10 uM after 48 hrs by propidium iodide staining-based flow cytometric method (reference value: 0.86%); type: functional
HCT-116 [4] = test: Induction of apoptosis in human HCT116 cells assessed as necrotic cells at 12.5 uM after 24 hrs by annexin V-FITC/propidium iodide staining-based flow cytometric method (reference value: 1.85%); type: functional; how it was run: as §2
HCT-116 [5] = test: Induction of apoptosis in human HCT116 cells assessed as necrotic cells at 7.5 uM after 24 hrs by annexin V-FITC/propidium iodide staining-based flow cytometric method (reference value: 1.85%); type: functional; how it was run: as §2
HCT-116 [6] = test: Cell cycle arrest in human HCT116 cells assessed as accumulation at S phase at 7.5 uM after 24 hrs by propidium iodide staining-based flow cytometric method (reference value: 36.43%); type: functional
HCT-116 [7] = test: Induction of apoptosis in human HCT116 cells assessed as necrotic cells at 10 uM after 48 hrs by annexin V-FITC/propidium iodide staining-based flow cytometric method (reference value: 2.29%); type: functional
HCT-116 [8] = test: Induction of apoptosis in human HCT116 cells assessed as early apoptotic cells at 7.5 uM after 24 hrs by annexin V-FITC/propidium iodide staining-based flow cytometric method (reference value: 1.9%); type: functional
HCT-116 [9] = test: Induction of apoptosis in human HCT116 cells assessed as late apoptotic cells at 7.5 uM after 24 hrs by annexin V-FITC/propidium iodide staining-based flow cytometric method (reference value: 2.77%); type: functional
[10] = target: E3 ubiquitin-protein ligase Mdm2 (Homo sapiens) (UniProt Q00987); test: Inhibition of MDM2-mediated p53 degradation in human HCT116 cells assessed as increase in p53 levels at 7.5 to 12.5 uM after 24 hrs by Western blot method; type: cell-based
E3 ubiquitin-protein ligase Mdm2 (Homo sapiens), sequence (Q00987 whole entry, looked up): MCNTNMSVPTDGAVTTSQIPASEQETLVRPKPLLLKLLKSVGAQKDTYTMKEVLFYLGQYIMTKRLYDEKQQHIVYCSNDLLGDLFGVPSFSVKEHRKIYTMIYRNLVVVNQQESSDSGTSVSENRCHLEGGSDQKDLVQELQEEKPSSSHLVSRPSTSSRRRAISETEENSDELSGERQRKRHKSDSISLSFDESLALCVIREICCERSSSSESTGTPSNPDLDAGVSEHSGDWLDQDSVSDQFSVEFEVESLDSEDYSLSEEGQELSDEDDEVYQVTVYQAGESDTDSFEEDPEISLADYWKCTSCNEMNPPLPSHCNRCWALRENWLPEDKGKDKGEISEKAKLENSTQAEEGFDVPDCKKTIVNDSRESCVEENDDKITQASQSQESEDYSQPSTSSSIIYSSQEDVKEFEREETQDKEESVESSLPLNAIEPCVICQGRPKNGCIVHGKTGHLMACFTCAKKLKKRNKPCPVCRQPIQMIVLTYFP
How it was run: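 Treated HCT116 cells lysed on ice in RIPA buffer with 1% protease inhibitor cocktail. Lysates cleared at 13000 g for 20 min at 4 °C and protein measured by BCA. Equal protein amounts run on SDS-PAGE, transferred to PVDF and probed with primary then HRP secondary antibodies. Bands detected by enhanced chemiluminescence; 24 h treatment.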

HCT-116 [11] = test: Induction of apoptosis in human HCT116 cells assessed as viable cells at 10 uM after 24 hrs by annexin V-FITC/propidium iodide staining-based flow cytometric method (reference value: 93.48%); type: functional; details: HCT-116, 24 h, read-out: Activity; how it was run: as §2
HCT-116 [12] = test: Induction of apoptosis in human HCT116 cells assessed as necrotic cells at 7.5 uM after 48 hrs by annexin V-FITC/propidium iodide staining-based flow cytometric method (reference value: 2.29%); type: functional; how it was run: as §2
CT26 = test: Antiproliferative activity against mouse CT26 cells after 48 hrs by MTT assay; type: functional, cell-based; details: CT26, 48 h; how it was run: as §1
HCT-116 [13] = test: Cell cycle arrest in human HCT116 cells assessed as accumulation at G2 phase at 7.5 uM after 48 hrs by propidium iodide staining-based flow cytometric method (reference value: 31.27%); type: functional
HCT-116 [14] = test: Induction of apoptosis in human HCT116 cells assessed as early apoptotic cells at 12.5 uM after 24 hrs by annexin V-FITC/propidium iodide staining-based flow cytometric method (reference value: 1.9%); type: functional
HCT-116 [15] = test: Induction of apoptosis in human HCT116 cells assessed as cell shrinkage at 7.5 to 12.5 uM after 24 hrs by inverted microscopic method; type: functional, cell-based
How it was run: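 HCT116 at 1×10⁵/well grown 24 h, then treated 24 h (0, 7.5, 10, 12.5). Cells rinsed in PBS and fixed in 75% ethanol. Morphology was examined by inverted microscopy, then cells were stained with Hoechst 33342 for fluorescence microscopy of nuclei.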

NCI-H1975 = test: Antiproliferative activity against human NCI-H1975 cells after 48 hrs by MTT assay; type: functional, cell-based; details: NCI-H1975, 48 h; how it was run: as §1
HCT-116 [16] = test: Induction of apoptosis in human HCT116 cells assessed as necrotic cells at 10 uM after 24 hrs by annexin V-FITC/propidium iodide staining-based flow cytometric method (reference value: 1.85%); type: functional
HCT-116 [17] = test: Induction of apoptosis in human HCT116 cells assessed as increase in cleaved caspase-3 level after 24 hrs by Western blot method; type: functional, cell-based
How it was run: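 Treated HCT116 were lysed on ice in RIPA buffer with 1% protease inhibitor cocktail and spun 13000 g, 20 min, 4 °C. Protein was quantified by BCA. Equal protein was run on SDS-PAGE, blotted to PVDF, probed with primary and HRP secondary antibodies, and detected by enhanced chemiluminescence.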

A549 = test: Antiproliferative activity against human A549 cells after 48 hrs by MTT assay; type: functional, cell-based; details: A549, 48 h; how it was run: as §1
HCT-116 [18] = test: Induction of apoptosis in human HCT116 cells assessed as late apoptotic cells at 12.5 uM after 48 hrs by annexin V-FITC/propidium iodide staining-based flow cytometric method (reference value: 1.06%); type: functional
HCT-116 [19] = test: Cell cycle arrest in human HCT116 cells assessed as accumulation at sub G1 phase at 7.5 uM after 48 hrs by propidium iodide staining-based flow cytometric method (reference value: 0.86%); type: functional
HCT-116 [20] = test: Cell cycle arrest in human HCT116 cells assessed as accumulation at G1 phase at 7.5 uM after 24 hrs by propidium iodide staining-based flow cytometric method (reference value: 43.79%); type: functional
HCT-116 [21] = test: Induction of apoptosis in human HCT116 cells assessed as necrotic cells at 12.5 uM after 48 hrs by annexin V-FITC/propidium iodide staining-based flow cytometric method (reference value: 2.29%); type: functional; how it was run: as §2

With `C[C@@H]1Oc2ccc3ccccc3c2[C@@H]2[C@@H]1C=C(C=O)[C@@H](C)[C@]21C(=O)Nc2ccccc21` as the molecule, how does the Activity (HCT-116 [1]) read?
The Activity was “Active”.

And the inhibition at 3.75 µM (A2780S)?
The inhibition at 3.75 µM was 17.7 to 24.1%.

And the viability at 7.5 µM (HCT-116 [2])?
The viability at 7.5 µM was 91.7%.

And the Activity (HCT-116 [3])?
The Activity was 32.93%.

And the Activity (HCT-116 [4])?
Its Activity is 2.21%.

What about the Activity (HCT-116 [5]) of the same molecule?
The Activity was 1.6%.

What about the Activity (HCT-116 [6]) of the same molecule?
The Activity was 32.56%.

And the Activity (HCT-116 [7])?
Its Activity is 2.82%.

And the Activity (HCT-116 [8])?
The Activity was 3.78%.

What about the Activity (HCT-116 [9]) of the same molecule?
The Activity was 4.71%.

And the inhibition [10]?
The inhibition was “Active”.

What about the viability at 10 µM (HCT-116 [11]) of the same molecule?
Its viability at 10 µM is 76.1%.

What about the Activity (HCT-116 [12]) of the same molecule?
The Activity was 2.02%.

And the pIC50 (CT26)?
The pIC50 was 5.02.

And the Activity (HCT-116 [13])?
The Activity was 26.41%.

And the Activity (HCT-116 [14])?
Its Activity is 33.2%.

What about the Activity (HCT-116 [15]) of the same molecule?
The Activity was “Active”.

And the pIC50 (NCI-H1975)?
The pIC50 was 4.86.

What about the Activity (HCT-116 [16]) of the same molecule?
The Activity was 2.46%.

And the Activity (HCT-116 [17])?
The Activity was “Dose-dependent effect”.

What about the pIC50 (A549) of the same molecule?
Its pIC50 is 4.74.

What about the Activity (HCT-116 [18]) of the same molecule?
The Activity was 18.89%.

And the Activity (HCT-116 [19])?
Its Activity is 4.19%.

And the Activity (HCT-116 [20])?
Its Activity is 46.1%.

And the Activity (HCT-116 [21])?
Its Activity is 5.28%.
